The source made the active and inactive calls. No cut-off for these calls is given here.
Tests used:
DCN1-like protein 1 [1] = target: T1, DCN1-like protein 1 (Homo sapiens, UniProt Q96GG9); test: Binding affinity to N-terminal His6-tagged recombinant human DCN1 expressed in Escherichia coli BL21-AI assessed as reduction in DCN1-FAM-labelled N-terminal acetylated UBE2M (1 to 12 residues) protein-protein interaction after 30 mins by fluorescence polarization competitive binding assay
Target sequence in this assay (Q96GG9 whole entry, the tested form may be a part): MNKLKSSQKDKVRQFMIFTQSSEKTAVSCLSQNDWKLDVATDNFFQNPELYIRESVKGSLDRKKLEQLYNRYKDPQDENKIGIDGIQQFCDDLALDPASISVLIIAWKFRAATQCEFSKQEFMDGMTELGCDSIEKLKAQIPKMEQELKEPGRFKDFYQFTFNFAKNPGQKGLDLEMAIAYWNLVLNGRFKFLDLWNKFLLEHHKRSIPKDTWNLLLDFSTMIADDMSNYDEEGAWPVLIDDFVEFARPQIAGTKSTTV

DCN1-like protein 1 [2] = target: T1, DCN1-like protein 1; test: Binding affinity to N-terminal GST tagged recombinant human DCN1 (58 to 259 residues) expressed in Escherichia coli BL21(DE3) assessed as reduction in DCN1-FAM-labelled N-terminal acetylated UBE2M (1 to 21 residues) protein-protein interaction after 30 mins by HTRF assay
Target sequence in this assay (Q96GG9 whole entry, the tested form may be a part): as above

[3] = Aqueous solubility of compound in pH 7.4 PBS sonicated for 30 mins followed by 24 hrs incubation under shaking condition by UV-Vis spectroscopy; type: physicochemical; details: buffer, pH 7.4, 24 h
Procedure, shortened: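 Compound powder added to phosphate buffer (PBS, pH 7.4) until a suspension formed. Sonicated 30 min in a water bath, then shaken 24 h at room temperature to reach equilibrium. Centrifuged, supernatant filtered through a 0.45µm membrane, and filtrate measured by UV spectroscopy against a PBS control.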

DCN1-like protein 3 = target: T2, DCN1-like protein 3 (Homo sapiens, UniProt Q8IWE4); test: Binding affinity to N-terminal GST tagged recombinant DCN3 (unknown origin) (86 to 304 residues) expressed in Escherichia coli BL21(DE3) assessed as reduction in DCN1/FAM-labelled N-terminal acetylated UBE2M (1 to 21 residues) protein-protein interaction after 30 mins by HTRF assay
T2 sequence (Q8IWE4 whole entry): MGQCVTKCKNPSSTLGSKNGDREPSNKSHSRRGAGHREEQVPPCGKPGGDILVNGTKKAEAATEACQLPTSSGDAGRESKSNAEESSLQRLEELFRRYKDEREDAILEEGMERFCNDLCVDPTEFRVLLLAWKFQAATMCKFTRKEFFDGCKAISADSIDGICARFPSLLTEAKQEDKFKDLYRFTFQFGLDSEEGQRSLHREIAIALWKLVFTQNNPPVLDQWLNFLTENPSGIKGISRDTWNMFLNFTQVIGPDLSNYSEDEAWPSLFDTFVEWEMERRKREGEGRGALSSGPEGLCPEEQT
Procedure, shortened: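 HTRF competition: 5nM GST-tagged DCN (1-5) and 5nM AcUBE2M1-21-biotin peptide, with streptavidin-XL665 and anti-GST cryptate, in 100mM phosphate buffer pH 6.5 with 0.02% Tween-20. Cocktail pre-incubated 30min at room temperature, compound added, then 30min more. Excitation 320nm, emission 615/665nm. Ki from three independent repeats, mean ± SD.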

NCI-H1975 [4] = test: Effect on NRF2 accumulation in human NCI-H1975 cells transfected with DCN1 siRNA3 by densitometric method; type: functional, cell-based
Procedure, shortened: (§1)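 H1975 or PC9 cells seeded in 6-well plates for 16-24h, transfected with DCN1 siRNA#3 by lipofection, with or without compound, and collected three days later. Western blot for Cullin3, DCN1, NRF2, HO-1 and NQO1, with densitometry normalized to GAPDH. Three individual experiments, means ± SD.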

PC-9 [5] = test: Effect on NRF2 accumulation in human PC9 cells transfected with DCN1 siRNA3 by densitometric method; type: functional, cell-based; procedure, shortened: as §1
NCI-H1975 [6] = test: Effect on NQO1 accumulation in human NCI-H1975 cells transfected with DCN1 siRNA3 by densitometric method; type: functional, cell-based; procedure, shortened: as §1
NCI-H1975 [7] = test: Effect on HO-1 accumulation in human […] cells transfected with DCN1 siRNA3 by densitometric method; type: functional, cell-based; procedure, shortened: as §1
KYSE-70 cell line = test: Antiproliferative activity against human KYSE-70 after 72 hrs by MTT assay; type: functional, cell-based; details: KYSE-70, 72 h
Procedure, shortened: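 MTT viability assay: cells seeded at 2~5×10^3 per well, exposed to serial dilutions of compound for 72h, then MTT (5 mg/mL in PBS) added for 4h at 37°C. Formazan dissolved in DMSO and read at 490nm. IC50 reported as mean ± SD of three independent experiments.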

NCI-H1975 [8] = test: Antiproliferative activity against human NCI-NCI-H1975 by MTT assay; type: functional, cell-based; details: TDE = time-dependent effect
A549 [9] = test: Induction of apoptosis in human A549 cells assessed as necrotic cells at 2.5 uM after 48 hrs by Annexin V-FITC/propidium iodide staining based flow cytometry (reference value: 0.88%); type: functional
A549 [10] = test: Induction of apoptosis in human A549 cells assessed as viable cells at 5 uM after 48 hrs by Annexin V-FITC/propidium iodide staining based flow cytometry (reference value: 92.9%); type: functional; details: A549, 48 h, read-out: Activity
A549 [11] = test: Induction of apoptosis in human A549 cells assessed as late apoptotic cells at 5 uM after 48 hrs by Annexin V-FITC/propidium iodide staining based flow cytometry (reference value: 2.61%); type: functional
A549 [12] = test: Induction of apoptosis in human A549 cells assessed as early apoptotic cells at 10 uM after 48 hrs by Annexin V-FITC/propidium iodide staining based flow cytometry (reference value: 3.63%); type: functional
PC-9 [13] = test: Induction of apoptosis in human PC9 cells assessed as viable cells at 2.5 uM after 48 hrs by Annexin V-FITC/propidium iodide staining based flow cytometry (reference value: 95.7%); type: functional; details: PC-9, 48 h, read-out: Activity
Procedure, shortened: (§2)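 PC9 cells seeded in 6-well plates (1~2×10^6 cells/mL), incubated overnight, then exposed to 0, 2.5, 5 or 10µM compound for 48h. Harvested cells stained with Annexin-V-FITC/PI for 30 min and analysed by flow cytometry. Three individual experiments; means ± SD.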

PC-9 [14] = test: Induction of apoptosis in human PC9 cells assessed as necrotic cells at 2.5 uM after 48 hrs by Annexin V-FITC/propidium iodide staining based flow cytometry (reference value: 1.34%); type: functional; procedure, shortened: as §2
PC-9 [15] = test: Induction of apoptosis in human PC9 cells assessed as viable cells at 5 uM after 48 hrs by Annexin V-FITC/propidium iodide staining based flow cytometry (reference value: 95.7%); type: functional; details: PC-9, 48 h, read-out: Activity; procedure, shortened: as §2
PC-9 [16] = test: Induction of apoptosis in human PC9 cells assessed as viable cells at 10 uM after 48 hrs by Annexin V-FITC/propidium iodide staining based flow cytometry (reference value: 95.7%); type: functional; details: PC-9, 48 h, read-out: Activity; procedure, shortened: as §2
PC-9 [17] = test: Induction of apoptosis in human PC9 cells assessed as late apoptotic cells at 10 uM after 48 hrs by Annexin V-FITC/propidium iodide staining based flow cytometry (reference value: 1.57%); type: functional
NCI-H1975 [18] = test: Induction of apoptosis in human NCI-NCI-H1975 cells assessed as necrotic cells at 2.5 uM after 48 hrs by Annexin V-FITC/propidium iodide staining based flow cytometry (reference value: 0.94%); type: functional
PC-9 [19] = test: Induction of apoptosis in human PC9 cells after 48 hrs by Annexin V-FITC/propidium iodide staining based flow cytometry; type: functional, cell-based; procedure, shortened: as §2
NCI-H1975 [20] = test: Induction of apoptosis in human NCI-NCI-H1975 cells after 48 hrs by Annexin V-FITC/propidium iodide staining based flow cytometry; type: functional, cell-based
DCN1-like protein 1 [21] = target: T1, DCN1-like protein 1
Target sequence in this assay (Q96GG9 whole entry, looked up, the tested form may be a part): as the sequence (Q96GG9 whole entry, the tested form may be a part) above

IC50 (DCN1-like protein 1 [1]): 26.9 nM | Ki (DCN1-like protein 1 [1]): 20.8 nM | IC50 (DCN1-like protein 1 [2]): 15.7 nM | Ki (DCN1-like protein 1 [2]): 13.7 nM | solubility [3]: Soluble | Ki (DCN1-like protein 3): 592 nM | ΔTm (DCN1-like protein 1 [21]): 7 °C
Structure (SMILES): C#CCSc1nc(Sc2nccs2)c(C#N)c(-c2ccc(C)cc2)n1
Activity (NCI-H1975 [4]): inactive | Activity (PC-9 [5]): inactive | Activity (NCI-H1975 [6]): inactive | Activity (NCI-H1975 [7]): inactive | IC50 (KYSE-70 cell line): 4300 nM | Activity (NCI-H1975 [8]): Tde | Activity (A549 [9]): 1.22% | viability at 5 µM (A549 [10]): 52.6% | Activity (A549 [11]): 31.6% | Activity (A549 [12]): 2.52% | viability at 2.5 µM (PC-9 [13]): 69.3% | Activity (PC-9 [14]): 19.9% | viability at 5 µM (PC-9 [15]): 63.8% | viability at 10 µM (PC-9 [16]): 23.4% | Activity (PC-9 [17]): 57.2% | Activity (NCI-H1975 [18]): 1.35% | Activity (PC-9 [19]): Dose-dependent effect | Activity (NCI-H1975 [20]): Dose-dependent effect
